Activity calls are given as the source filed them. The calls are words filed in the database; no cut-off is given here.
How the values were obtained:
[1] = tested on: Rattus norvegicus; experiment: Anti-inflammatory activity in carrageenan-induced paw edema Wistar rat model assessed as swelling thickness of paw at 10 mg/kg, po measured immediately by digital vernier caliper (reference value: 3.48 +/- 0.21 millimeter); type: functional
[2] = tested on: Rattus norvegicus; experiment: Anti-inflammatory activity in carrageenan-induced paw edema Wistar rat model assessed as swelling thickness of paw at 10 mg/kg, po measured after 1 hr by digital vernier caliper (reference value: 8.47 +/- 0.25 millimeter); type: functional
[3] = tested on: Rattus norvegicus; experiment: Anti-inflammatory activity in carrageenan-induced paw edema Wistar rat model assessed as swelling thickness of paw at 10 mg/kg, po measured after 2 hrs by digital vernier caliper (reference value: 8.65 +/- 0.53 millimeter); type: functional
[4] = tested on: Rattus norvegicus; experiment: Anti-inflammatory activity in carrageenan-induced paw edema Wistar rat model assessed as swelling thickness of paw at 10 mg/kg, po measured after 3 hrs by digital vernier caliper (reference value: 8.56 +/- 0.45 millimeter); type: functional
[5] = tested on: Rattus norvegicus; experiment: Anti-inflammatory activity in carrageenan-induced paw edema Wistar rat model assessed as swelling thickness of paw at 10 mg/kg, po measured after 4 hrs by digital vernier caliper (reference value: 8.36 +/- 0.78 millimeter); type: functional
[6] = tested on: Rattus norvegicus; experiment: Anti-inflammatory activity in carrageenan-induced paw edema Wistar rat model assessed as swelling thickness of paw at 10 mg/kg, po measured after 5 hrs by digital vernier caliper (reference value: 8.47 +/- 0.32 millimeter); type: functional
[7] = tested on: Rattus norvegicus; experiment: Anti-inflammatory activity in carrageenan-induced paw edema Wistar rat model assessed as swelling thickness of paw at 10 mg/kg, po measured after 6 hrs by digital vernier caliper (reference value: 8.33 +/- 0.42 millimeter); type: functional
[8] = tested on: Rattus norvegicus; experiment: Anti-inflammatory activity in carrageenan-induced paw edema Wistar rat model assessed as decrease in IL-6 level in paw tissue at 10 mg/kg, po measured for 6 hrs by ELISA; type: functional, organism-based
Method in brief: (§1)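 Paw tissue taken from carrageenan-edema rats dosed orally at 5, 10 or 20 mg kg−1. Tissue rinsed in PBS pH 7.4, minced, homogenized, filtered and centrifuged at 2000 rpm for 20 min at 4 °C. Supernatant assayed by ELISA for PGE2, IL-6, TNF-α and IL-10. Data as mean ± SD.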

[9] = tested on: Rattus norvegicus; experiment: Anti-inflammatory activity in carrageenan-induced paw edema Wistar rat model assessed as decrease in TNF-alpha level in paw tissue at 10 mg/kg, po measured for 6 hrs by ELISA; type: functional, organism-based; method in brief: as §1
[10] = tested on: Rattus norvegicus; experiment: Anti-inflammatory activity in carrageenan-induced paw edema Wistar rat model assessed as increase in IL-10 level in paw tissue at 10 mg/kg, po measured for 6 hrs by ELISA; type: functional, organism-based; method in brief: as §1
[11] = Toxicity in fasting Wistar rat assessed as ulcer score at 10 mg/kg, po via gavage treated for 3 days consecutively by H and E staining based analysis (reference value: 0); type: organism-based; conditions: in vivo, 72 h, time 3 day
Method in brief: (§2)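 Fasted rats, n = 6/group, gavaged once daily for 3 days in 0.3% Na CMC (vehicle control 0.3% CMC); killed under anaesthesia 6 h after day-3 dose; stomachs saline-washed, mucosa examined with hand lens; ulcer score, index and % ulceration by reported scoring; some stomachs formalin-fixed, H&E stained.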

[12] = Toxicity in fasting Wistar rat assessed as ulcer index at 10 mg/kg, po via gavage treated for 3 days consecutively by H and E staining based analysis (reference value: 0); type: organism-based; conditions: in vivo, 72 h, time 3 day; method in brief: as §2
[13] = Toxicity in fasting Wistar rat assessed as ulceration at 10 mg/kg, po via gavage treated for 3 days consecutively by H and E staining based analysis (reference value: 0 %); type: organism-based; conditions: in vivo, 72 h, time 3 day; method in brief: as §2
[14] = tested on: Gastric mucosa; experiment: Antioxidant activity in gastric mucosal tissue in Wistar rat assessed as increase in GSH level at 10 mg/kg, po; type: functional, organism-based
Method in brief: (§3)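 Fasted rats (n = 6/group) gavaged once daily for 3 days in 0.3% Na CMC and sacrificed 6 h after the final dose. Randomly chosen stomachs homogenized in cold PBS pH 7.4 and centrifuged at 1000 rpm for 10 min at 4 °C. Supernatant protein measured by Bradford assay; GSH and nitrate then measured by reported methods.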

[15] = tested on: Gastric mucosa; experiment: Antioxidant activity in gastric mucosal tissue in Wistar rat assessed as increase in SOD level at 10 mg/kg, po; type: functional, organism-based
Method in brief: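 Gastric tissue from fasted rats (dosed orally once daily for 3 days in 0.3% Na CMC) homogenized in cold PBS pH 7.4, centrifuged 1000 rpm, 10 min, 4 °C; protein by Bradford; SOD measured in supernatant per reported procedure.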

[16] = tested on: Gastric mucosa; experiment: Antioxidant activity in gastric mucosal tissue in Wistar rat assessed as decrease in nitrite level at 10 mg/kg, po; type: functional, organism-based; method in brief: as §3
[17] = Toxicity in Wistar rat assessed as change in serum ALT level at 10 mg/kg, po; type: organism-based; conditions: in vivo
Method in brief: (§4)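 Rats dosed orally in 0.3% Na CMC; retro-orbital blood clotted at room temperature, serum separated at 2000 rpm, 20 min, 4 °C; ALT, AST, creatinine and urea by commercial kits; n = 6 per group, mean ± SD; Tukey test after repeated-measures one-way ANOVA.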

[18] = Toxicity in Wistar rat assessed as change in serum AST level at 10 mg/kg, po; type: organism-based; conditions: in vivo; method in brief: as §4
[19] = Toxicity in Wistar rat assessed as change in serum creatinine level at 10 mg/kg, po; type: organism-based; conditions: in vivo; method in brief: as §4
[20] = Toxicity in Wistar rat assessed as change in serum urea level at 10 mg/kg, po; type: organism-based; conditions: in vivo; method in brief: as §4
[21] = tested on: Rattus norvegicus; experiment: Analgesic activity in acetic acid-induced pain Wistar rat model assessed as number of writhing at 10 mg/kg, po pretreated for 30 mins followed by acetic acid treatment measured for 30 mins by writhing test (reference value: 40.33 +/- 3.01); type: functional; conditions: time 60 min, 1 h

## COc1ccc2c(c1)c(CC(=O)O)c(C)n2C(=O)c1ccc(Cl)cc1 [INDOMETHACIN]
[1]
  Activity: 3.37 mm
[2]
  Activity: 3.74 mm
[3]
  Activity: 3.73 mm
[4]
  Activity: 3.38 mm
[5]
  Activity: 3.14 mm
[6]
  Activity: 3.17 mm
[7]
  Activity: 3.29 mm
[8]
  Activity: Active
[9]
  Activity: Active
[10]
  Activity: Active
[11]
  Activity: 3.041
[12]
  UI: 304.16
[13]
  Activity: 100%
[14]
  Activity: Active
[15]
  Activity: Active
[16]
  Activity: Active
[17]
  Activity: Toxic
[18]
  Activity: Toxic
[19]
  Activity: Toxic
[20]
  Activity: Toxic
[21]
  Activity: 16.5
